Test results as given in ChEMBL document CHEMBL4028857, “Anchimerically Activated ProTides as Inhibitors of Cap-Dependent Translation and Inducers of Chemosensitization in Mantle Cell Lymphoma” (J Med Chem, 2017).
Active and inactive are the calls of the source. The rule behind the calls is not given here.

What was measured:
Rattus norvegicus [1] = test: Cmax in Sprague-Dawley rat assessed as 9-((2R,3R,4S,5R)-5-(((((2-(1H-Indol-3-yl)ethyl)amino)-(hydroxy)phosphoryl)oxy)methyl)-3,4-dihydroxytetrahydrofuran-2-yl)-2-amino-7-(2-(4-chlorophenoxy)ethyl)-6-oxo-6,9-dihydro-1H-purin-7-ium level at 25 mg/kg, po measured at 30 mins post dose by LC-MS/MS analysis; assay type: ADME, organism-based; design: dose 25 mg/kg, route oral; settings: in vivo, 0.5 h
Outline: (§1)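 Female Sprague-Dawley rats (250-274 g, n=3, catheterized femoral/jugular veins) dosed once p.o. by gavage (25 mg/kg) then, after a 3-day washout, i.v. (2.5 mg/kg). Formulation: 10 mg/mL in 0.5% aqueous CMC with 5% DMSO. Serial blood draws to 480 min into K2EDTA; plasma protein-precipitated with acetonitrile plus internal standards; LC-MS/MS (positive MRM); non-compartmental PK; %F from dose-normalized AUC per rat.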

[2] = biological target: T1, Adenosine 5'-monophosphoramidase HINT1 (Homo sapiens, UniProt P49773); test: Prodrug activation in human GRANTA-519 cells assessed as Hint1 mediated 2-amino-7-(2-(4-chlorophenoxy)ethyl)-9-((2R,3R,4S,5R)-3,4-dihydroxy-5-(phosphonooxymethyl)tetrahydrofuran-2-yl)-6-oxo-6,9-dihydro-1H-purin-7-ium formation per 5 million cells at 150 uM after 12 hrs by LC-MS/MS analysis; assay type: cell-based
Outline: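 Five million MCL cells in RPMI/10% FBS with penicillin, streptomycin and L-glutamine were exposed to compound (150 µM) for 12 h at 37 °C. Cells were washed in cold PBS, extracted in MeOH/NH4OAc (60:40) with 80 fmol internal standards, freeze-thawed three times, then filtered and dried. Residue was taken up in HEPES for LC-MS/MS, quantified against an internal-standard curve.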

Rattus norvegicus [3] = test: Clearance in Sprague-Dawley rat at 2.5 mg/kg, iv by LC-MS/MS analysis; assay type: ADME, organism-based; settings: in vivo; outline: as §1
[4] = biological target: Eukaryotic translation initiation factor 4E (Homo sapiens) (UniProt P06730); test: Inhibition of eIF4E in human GRANTA-519 cells assessed as down regulation of Bcl-2 protein expression at 50 to 200 uM after 48 hrs by Western blot method; assay type: cell-based
Outline: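 MCL lines treated 48 h with compound; protein quantified and Western blotted with eIF4E, eIF4G, actin, c-Myc and Bcl-2 antibodies.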

[5] = Half life in Sprague-Dawley rat at 2.5 mg/kg, iv by LC-MS/MS analysis; assay type: ADME, organism-based; settings: in vivo; outline: as §1
[6] = biological target: T1, Adenosine 5'-monophosphoramidase HINT1; test: Prodrug activation in human Z138 cells assessed as Hint1 mediated 2-amino-7-(2-(4-chlorophenoxy)ethyl)-9-((2R,3R,4S,5R)-3,4-dihydroxy-5-(phosphonooxymethyl)tetrahydrofuran-2-yl)-6-oxo-6,9-dihydro-1H-purin-7-ium formation per 5 million cells at 150 uM after 12 hrs by LC-MS/MS analysis; assay type: cell-based
Outline: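 Mantle cell lymphoma cells (five million) grown in RPMI with 10% FBS, penicillin/streptomycin and L-glutamine at 37 °C, 5% CO2, then exposed to 150 µM compound for 12 h at 37 °C. Washed with ice-cold PBS, pellet extracted in MeOH/NH4OAc (60:40) with 80 fmol internal standards, three liquid-N2 freeze–thaw cycles, filtered, dried, redissolved in 20 mM HEPES pH 7.2. Analysed by LC-MS/MS against a standard curve.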

T1 sequence (P49773 whole entry): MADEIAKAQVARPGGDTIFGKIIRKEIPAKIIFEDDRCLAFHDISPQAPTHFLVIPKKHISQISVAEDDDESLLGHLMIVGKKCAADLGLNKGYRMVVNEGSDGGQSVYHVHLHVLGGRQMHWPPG
Sequence of Eukaryotic translation initiation factor 4E (Homo sapiens) (P06730 whole entry): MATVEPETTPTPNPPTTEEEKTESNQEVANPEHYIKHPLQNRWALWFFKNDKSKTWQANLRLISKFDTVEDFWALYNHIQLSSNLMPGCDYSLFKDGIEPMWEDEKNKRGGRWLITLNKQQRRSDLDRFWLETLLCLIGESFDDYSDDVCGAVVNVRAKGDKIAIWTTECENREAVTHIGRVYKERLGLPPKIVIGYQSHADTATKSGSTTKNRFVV

- Cmax (Rattus norvegicus [1]): 6 ng/mL
- Drug metabolism [2]: 10.3 pmol
- CL (Rattus norvegicus [3]): 1800 mL/min/kg
- inhibition [4]: inactive
- half-life [5]: 1.32 h
- Drug metabolism [6]: 272 pmol
SMILES: CSCCOP(=O)(NCCc1c[nH]c2ccccc12)OC[C@H]1O[C@@H](n2c[n+](CCOc3ccc(Cl)cc3)c3c(=O)[nH]c(N)nc32)[C@H](O)[C@@H]1O (stereo partly specified)
